Key:
Liver = assay: Liver-to-plasma partition coefficient in rat
[1] = AUC in rat at 10 mg/kg, po; format: ADME, organism-based; set-up: dose 10 mg/kg, route oral; settings: plasma
[2] = Cmax in rat at 10 mg/kg, po; format: ADME, organism-based; set-up: dose 10 mg/kg, route oral; settings: in vivo
[3] = Drug uptake in rat liver after 8 hrs; format: ADME, tissue-based; settings: read-out: Drug uptake
[4] = Oral bioavailability in rat at 10 mg/kg; format: ADME, organism-based; settings: in vivo
Procedure, shortened: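 Bioavailability was derived from rat oral dosing in 1% N-methyl-2-pyrrolidone, 0.5% Methocel and 0.3% Tween-80, compared with intravenous dosing in a 70% PEG-400-based vehicle.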

[5] = Volume of distribution at steady state in rat at 4 mg/kg, iv; format: ADME, organism-based; set-up: dose 4 mg/kg, route intravenous; settings: in vivo, read-out: Vdss
Procedure, shortened: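 Rats received intravenous dosing in a vehicle of 70% PEG-400.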

| Kp (Liver) | AUC [1] [µM·h] | Cmax [2] [µM] | concentration at 8 h [3] [µM] | bioavailability [4] [%] | Vd [5] [L/kg] | Compound |
| --- | --- | --- | --- | --- | --- | --- |
| > 1500 | 1.4 | 0.87 | 73 | 16 | 2 | COc1ccc2c(O[C@@H]3C[C@H]4C(=O)N[C@]5(C(=O)NS(=O)(=O)C6(C)CC6)C[C@H]5/C=C\CCCCC[C@H](NC(=O)c5cnn(C)n5)C(=O)N4C3)cc(OC(C)C)nc2c1C |
| > 1500 | 1.4 | 1.3 | 56 | 14 | 0.97 | COc1ccc2c(O[C@@H]3C[C@H]4C(=O)N[C@]5(C(=O)NS(=O)(=O)C6(C)CC6)C[C@H]5/C=C\CCCCC[C@H](NC(=O)c5ccn(C)n5)C(=O)N4C3)cc(OC(C)C)nc2c1C |
| 323 | 0.36 | 0.3 | 6.5 | 6.1 | 0.86 | COc1ccc2c(O[C@@H]3C[C@H]4C(=O)N[C@]5(C(=O)NS(=O)(=O)C6CC6)C[C@H]5/C=C\CCCCC[C@H](NC(=O)c5ccn(CC(F)F)n5)C(=O)N4C3)cc(OC(C)C)nc2c1C |
| 360 | 1.3 | 0.88 | 11 | 11 | 3.3 | COc1ccc2c(O[C@@H]3C[C@H]4C(=O)N[C@]5(C(=O)NS(=O)(=O)C6CC6)C[C@H]5/C=C\CCCCC[C@H](NC(=O)c5ccn(CC(F)(F)F)n5)C(=O)N4C3)cc(OC(C)C)nc2c1C |
